# Screening data: PubChem BioAssay, several laboratories
# A selection: hits, their analogues and other compounds. The true share with any hit is near 2.6%.
# Runt-SMMHC FRET: Runt domain-CBFb-SMMHC interaction inhibition; Q01196+Q13951; Cerulean-Runt/Venus-CBFb-SMMHC FRET ratio 530/480, 1 h; inhibition, % at 20 µM; 0.74% of 220,000 active; AID 1434;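 active = mean inhibition across duplicate retests at 20 µM reaching about 50%, limit read from the data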;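 also: 0% = DMSO wells and 100% = wells with excess untagged CBFb-SMMHC; inhibitors lower the FRET ratio by blocking Runt binding to CBFb-SMMHC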
# Target sequence (Q01196 whole entry, looked up, the tested form may be a part): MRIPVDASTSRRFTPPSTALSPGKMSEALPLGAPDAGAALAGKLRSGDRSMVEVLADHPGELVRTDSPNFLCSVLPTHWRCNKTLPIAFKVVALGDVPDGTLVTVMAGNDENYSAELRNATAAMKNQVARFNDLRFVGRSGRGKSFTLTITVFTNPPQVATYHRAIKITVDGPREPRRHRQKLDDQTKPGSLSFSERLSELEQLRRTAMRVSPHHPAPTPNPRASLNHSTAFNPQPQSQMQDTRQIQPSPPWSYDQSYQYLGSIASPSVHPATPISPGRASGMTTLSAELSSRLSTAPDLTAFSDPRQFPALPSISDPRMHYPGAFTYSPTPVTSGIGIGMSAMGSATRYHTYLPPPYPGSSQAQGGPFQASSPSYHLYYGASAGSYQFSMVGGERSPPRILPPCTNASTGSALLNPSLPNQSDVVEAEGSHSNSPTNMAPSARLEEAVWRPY
# Target sequence (Q13951 whole entry, looked up, the tested form may be a part): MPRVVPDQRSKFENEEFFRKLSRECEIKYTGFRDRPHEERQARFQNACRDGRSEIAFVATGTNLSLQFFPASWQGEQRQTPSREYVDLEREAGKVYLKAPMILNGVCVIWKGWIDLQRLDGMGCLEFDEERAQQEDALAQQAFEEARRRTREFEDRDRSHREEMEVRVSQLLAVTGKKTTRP
# IMP-1 inh: inhibitors of Pseudomonas aeruginosa IMP-1 metallo-beta-lactamase | 0.45% of 290,000 active | purified IMP-1, nitrocefin hydrolysis, epi-absorbance fluorescence | inhibition, % at 5.6 µM;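 active = inhibition above the mean plus 3 SD of all compounds in the same screening run, cut at about 4.5% in these data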;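 also: 0% = IMP-1 with DMSO and 100% = DMSO wells lacking enzyme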
#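 System: purified IMP-1 / Input: IMP-1 dispensed at 0.2 nM / Medium: 50 mM HEPES pH 7.1, 50 µM ZnSO4, 0.05% Brij 35 / Timing: 15 min enzyme–compound preincubation, then 25 min nitrocefin reaction, 25 °C / Technique: plate fluorescence quenching by hydrolysis product, ex 480/em 530 nm / Repeats: singlicate testing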
# RanGTP-Impb inh: disruptors of Ran-importin-beta complex formation – biochemical, FRET, CFP-Ran, YFP-importin-beta, homogeneous, primary screen | cell-free CFP-Ran/YFP-importin-beta FRET ratio | 1.1% of 300,000 active | inhibition, % (concentration not given with the values);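 active = more than half of the replicate wells show a fall in the fluorescence ratio signal beyond about 16%, limit read from the data, passing the limit was not always enough; inconclusive = exactly half of the replicate wells pass the set limit; inactive = fewer than half of replicates pass the limit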;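 also: 0% = DMSO wells and 100% = Ran loaded with GDP instead of GTP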
# VIM-2 inh: inhibitors of Pseudomonas aeruginosa VIM-2 metallo-beta-lactamase; purified VIM-2, nitrocefin hydrolysis, epi-absorbance fluorescence; inhibition, % at 5.6 µM; 0.89% of 290,000 active;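 active = inhibition above the mean of all tested compounds plus 3 SD, cutoff set per screening run, cut at about 7.5% in these data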;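 also: red hydrolysis product quenches plate fluorescence so inhibitors raise well fluorescence; 0% = enzyme with DMSO and 100% = DMSO without enzyme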
# Runt-CBFb FRET: inhibitors of human RUNX1 Runt domain binding to CBFb | Cerulean-Runt/Venus-CBFb FRET ratio 530/480, 1 h | 0.46% of 220,000 active | Q01196+Q13951 | inhibition, % at 20 µM;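 active = inhibition over about 50% at 20 µM in the single-dose screen, limit read from the data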;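 also: 0% = DMSO wells and 100% = excess unlabeled CBFb competitor control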
#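 Measured by: fluorescence energy transfer, 422 nm excitation, 530/480 nm emission; test system: Cerulean-tagged RUNX1 Runt domain (FRET donor) fusion protein; buffer or medium: Tris pH 7.5 buffer with BSA; compound: one dose, 20 µM compound, 1% DMSO; times: two 1 h room-temperature incubations shielded from light; benchmarks: unlabeled CBFb 5 µM, positive control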
# An asterisk follows results filed as active; ? = inconclusive; · = no result given.
SMILES,Runt-SMMHC FRET,IMP-1 inh,RanGTP-Impb inh,VIM-2 inh,Runt-CBFb FRET
O=C(CCCn1cnc([N+](=O)[O-])n1)Nc1cccc2ccccc12,-2,37*,5,1,0
COc1ccc(-c2nc3scc(-c4ccc(OC)c(OC)c4)c3c(=O)o2)cc1,-123,5.0*,1,0,-47
COc1ccc(C(=O)Oc2cccc3cccnc23)cc1[N+](=O)[O-],2,-2,0,-3,0
COc1ccc(S(=O)(=O)N2CCC(C(=O)NCCC(=O)NCc3ccccc3OC)CC2)cc1,·,-4,1,-3,·
CC(Oc1ccc2c3c(c(=O)oc2c1)CCC3)C(=O)N[C@@H](Cc1ccccc1)C(=O)O (stereo partly drawn),·,-4,-2,-1,·
CN1CCN(c2nc3ccccc3nc2C(C#N)C(=O)OC2CCCCC2)CC1 (stereo not drawn),2,-3,15*,0,0
COCc1cc(CNC(=O)C2CCC(=O)N(Cc3ccccc3OC)C2)[nH]n1 (stereo not drawn),·,-2,-1,0,·
Cc1cc(C)c(C)c(OCCN2CCOCC2)c1,·,-7,-3,-2,·
Cc1ccc(NC(=O)C2=C(C(=O)O)CCCC2)cc1F,·,7.9*,2,1,·
Cc1ccccc1NC(=O)c1ccc(NC(=O)C2CCCO2)cc1 (stereo not drawn),·,-4,-2,-3,·
O=C(COc1ccc2c3c(c(=O)oc2c1)CCCC3)NCc1cccnc1,·,-2,-3,9.2*,·
COc1cccc(CNC(=O)CCC2CCCN(c3cc(C)nc(N4CCCC4)n3)C2)c1 (stereo not drawn),-8,-1,1,1,2
CC1CCN(CCc2nc3cc(NC(=O)COc4ccc(Cl)cc4)ccc3n2C)CC1,·,-3,-1,-6,·
O=C(CSc1nc2ccccc2s1)NNC(=S)Nc1ccc(Br)cc1,-2,-5,-2,-5,0
Cc1ccc(C)c(-n2c3nc(=O)n(C)c(=O)c-3cc3ccccc32)c1,81*,-1,133*,-2,13
CC1(C)Cc2c(sc(NC(=O)c3ccc(C(=O)c4ccccc4)cc3)c2C#N)C(C)(C)N1,·,-1,0,-2,·
N=c1oc2ccccc2cc1-c1nc(-c2ccccc2)cs1,-160,-3,44*,-3,-60
N#Cc1cc(NC(=O)c2ccc(F)cc2)c(=O)n2c1[nH]c1ccccc12,-13,-2,26*,-3,-3
COc1ccccc1-[n+]1c(C)cc(/C=C2\Sc3ccccc3N2C)cc1C,63*,-3,1,6,6
Cc1nc2sc(C)c(C)c2c(=O)[nH]1,-8,-1,-2,0,-1
COc1ccc(CC(=O)Oc2ccccc2[N+](=O)[O-])cc1,·,13*,1,0,·
CCCOc1ccccc1/C=C1/C(=O)ON=C1C,·,1,-2,8.2*,·
CCOc1ccccc1N(CC(=O)NC1CCCC1)S(=O)(=O)c1ccc(C)cc1,·,1,2,-2,·
CCc1ccc(C2=CC(c3cc(Br)ccc3F)n3ncnc3N2)cc1 (stereo not drawn),75*,-2,·,-1,-1
COc1ccc(-c2nc3ccccc3nc2-c2ccc(OC)cc2)cc1,·,-1,3,-2,·
SMILES,Runt-SMMHC FRET,IMP-1 inh,RanGTP-Impb inh,VIM-2 inh,Runt-CBFb FRET
Cc1nn(C(C)C(=O)NCCCN2CCCC2)c(=O)c2nn(-c3ccccc3)c(C)c12 (stereo not drawn),·,-4,-1,-2,·
N#CC(C#N)=C1NC(N)=C(C#N)C(c2ccccc2)=C1C#N,·,23*,-2,-2,·
CCOc1ccc(S(=O)(=O)N2CCOCC2)cc1NC(=O)CN1C(=O)NC(CC)(c2ccccc2)C1=O (stereo not drawn),·,-3,-3,-1,·
Cc1ccc(C2=C/C(=C/c3cccnc3)C(=O)O2)c(C)c1,-2,-2,34*,-1,2
CSc1nc2c(c(=O)[nH]1)C(c1ccccc1)C1=C(CC(C)(C)CC1=O)N2 (stereo not drawn),0,-5,3,-4,-2
CCN(CC)c1ccc2c(O)cc(=O)oc2c1,-5,-1,5,-3,0
CCOC(=O)C1=C(C)N=C2SC=C(C)N2C1c1ccc(OC)cc1 (stereo not drawn),60*,-2,10,-3,23
Cc1cc(NC(=O)CCC(=O)N(Cc2ccco2)C2(C(=O)NC3CCCCC3)CCCC(C)C2)no1 (stereo not drawn),·,-1,4,-1,·
Nc1c(C(=O)NCc2ccc3c(c2)OCO3)c2nc3ccccc3nc2n1CCCN1CCOCC1,81*,-3,61*,1,22
O=C(NCCO)c1cccc2c1-c1ccccc1C2=O,-1,-1,-2,-1,2
CCN1CCN(C(=O)c2ccc3c(Cl)c4c(nc3c2)CCCC4)CC1,·,-1,1,8.2*,·
CCn1c(=O)c2cc(C(=O)NCC(OC)OC)sc2c2ccccc21,·,-5,1,7,·
CCC(C)NC(=O)c1cc2c(=O)n(CC)c3ccccc3c2s1 (stereo not drawn),·,-1,-1,8.0*,·
CC(=O)Nc1nc2n(n1)C(c1ccc(Cl)cc1)C=C(C)N2 (stereo not drawn),83*,-3,-1,-2,31
CN1CCN(C(=O)c2ccc3c(Cl)c4c(nc3c2)CCCC4)CC1,·,1,7,11*,·
Cc1ccc2nc(C)cc(Nc3ccc4c(c3)OCCO4)c2c1,-5,-2,-4,11*,0
CC(=O)c1ccc(-n2c(C)c(C(C)=O)c3cc(O)ccc32)cc1,·,-1,2,10*,·
N#CC1=C(N)C(C#N)(C#N)C(c2cccnc2)C2CC(c3ccccc3)CC=C12 (stereo not drawn),-1,-2,-43,-4,-44
CC(=O)c1c(C)[nH]c(C(=O)OCc2ccccc2F)c1C,-7,-2,2,1,-3
Cc1ccc(N/C(N)=N/c2nc(C)cc(C)n2)cc1,3,-2,3,-2,-3
C#CCOc1ccccc1CNC1CCN(Cc2ccccc2)CC1,·,-3,8,-4,·
O=C(N/N=C/c1ccc2c(c1)OCO2)C(=O)Nc1cccc(Cl)c1,·,-3,3,-2,·
S=c1[nH]nc(-c2ccco2)n1-c1ccccc1Cl,-1,-3,-2,16*,6
CCn1c(CNC(=O)c2ccc(F)cc2)cc2ccccc21,·,-3,-2,-2,·
Cc1ccc(S(=O)(=O)NCC(=O)NCC(=O)N(C)Cc2ccc3ccccc3c2)cc1C,·,-1,2,-1,·
COc1ccc(OC)c(C2C3=C(CCCC3=O)Nc3c2c(=O)n(C)c(=O)n3C)c1 (stereo not drawn),73*,-5,3,-4,33
CCOC(=O)/C=C/COc1ccccc1[N+](=O)[O-],1,-2,3,-1,0
